PMC3244355 (Journal of the American Chemical Society, 2011)
Values belong to the compound of their own block, whether it stands above or below them.

Key:
photophysical properties = assay type: physicochemical
Summary of the method: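 Samples are prepared at 20 μM. Dye–inhibitor conjugate spectra are recorded in 1% DMSO/PBS, pH 7.4, at 25 °C with excitation at 405 nm. Tabulated dye entries are excited at their λmax. Absorption maximum, molar absorptivity, emission maximum and fluorescence quantum yield are reported.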

HeLa cells [1] = experiment: membrane permeability and localization of free dyes, live-cell imaging; assay type: cell-based, human; conditions: living HeLa cells, 20 μM, 60 minutes, with AlexaFluor546-BSA endocytosis marker
Summary of the method: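 Live HeLa cells are incubated for 1 h in 20 μM test dye, with 100 μg/mL AlexaFluor546-labeled BSA as a fluid-phase endocytosis marker. Cells are washed free of dye and imaged live by epifluorescence microscopy using a custom filter set matched to 395/500 excitation/emission. Merged images are used to compare dye distribution with marker-containing endosomal vesicles.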

HeLa cells [2] = experiment: toxicity / cell viability of dye-treated cells; assay type: cell-based, human; conditions: cells treated for up to 6 h with 100 μM dye
[3] = chemical stability in aqueous buffer solution; assay type: physicochemical; conditions: pH 4–9, several days at ambient temperature
Summary of the method: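 The test dye is held in aqueous buffer across pH 4–9 at ambient temperature for several days. Absorbance/emission properties are monitored, and the solution is checked for decomposition.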

solubility = assay type: physicochemical; conditions: variety of solvents
HeLa cells [4] = experiment: cell-based assay for bipolar spindle assembly / mitotic arrest; set-up: species or system human; conditions: 4 h; for spindle morphology: HeLa cells, fixed, anti-tubulin antibodies; for EC50: Homo sapiens, HeLa, read-out: EC50 for mitotic arrest in cell-based assay
Summary of the method: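 HeLa cells are incubated for 4 h with the test compound, alongside an untreated control. They are then fixed and probed with anti-tubulin antibodies, with DNA counterstained. Spindle organization (bipolar vs. monopolar spindle formation) is assessed by fluorescence microscopy.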

[5] = biological target: T1, purified human KSP motor domain (Homo sapiens, UniProt P52732); experiment: in vitro biochemical assay for microtubule-stimulated KSP ATPase activity
T1 sequence (P52732 18-359 limits assumed): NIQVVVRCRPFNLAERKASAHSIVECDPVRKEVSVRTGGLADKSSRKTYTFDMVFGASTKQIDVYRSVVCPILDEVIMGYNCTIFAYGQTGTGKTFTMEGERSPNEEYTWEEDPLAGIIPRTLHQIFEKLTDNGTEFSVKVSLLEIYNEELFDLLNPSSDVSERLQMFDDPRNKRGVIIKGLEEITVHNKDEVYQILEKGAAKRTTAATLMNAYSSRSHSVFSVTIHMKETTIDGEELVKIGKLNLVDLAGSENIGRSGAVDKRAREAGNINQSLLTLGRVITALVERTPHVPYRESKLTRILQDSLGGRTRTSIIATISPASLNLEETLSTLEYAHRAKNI

[6] = MeOH, 20 μM sample, excited at λmax
[7] = 1%DMSO/PBS pH 7.4, 20 μM sample
[8] = 1%DMSO/PBS pH 7.4, 20 μM sample, excited at λmax
[9] = Acetone, 20 μM sample, excited at λmax
[10] = CH2Cl2, 20 μM sample, excited at λmax
[11] = Toluene, 20 μM sample, excited at λmax
[12] = conjugates, 20 μM in 1% DMSO/PBS, pH 7.4 at 25 °C
[13] = conjugates, 20 μM in 1% DMSO/PBS, pH 7.4 at 25 °C, excited at 405 nm

Compound: 6-Bromo-3,3-difluoro-2-(4-(thiophen-2-yl)benzylidene)-2,3-dihydro-[1,2,4,3]triazaborolo[4,5-a]pyridin-2-ium-3-uide [Compound 8]
- Φf (photophysical properties; MeOH, 20 μM sample): 0.71
- ε (photophysical properties; MeOH, 20 μM sample): 26 600 M^−1cm^−1
- λmax (photophysical properties; MeOH, 20 μM sample): 490 nm
- λemi (photophysical properties; [6]): 562 nm

Compound: F[B-]1(F)N2C=CC=CC2=N[N+]1=Cc1ccc(-c2cccs2)cc1 [Compound 2, 3,3-Difluoro-2-(4-(thiophen-2-yl)benzylidene)-2,3-dihydro-[1,2,4,3]triazaborolo[4,5-a]pyridine-2-ium-3-uide]
- Φf (photophysical properties; MeOH, 20 μM sample): 0.75
- ε (photophysical properties; MeOH, 20 μM sample): 28 800 M^−1cm^−1
- λmax (photophysical properties; MeOH, 20 μM sample): 472 nm
- λemi (photophysical properties; [6]): 551 nm

Compound: F[B-]1(F)N2C=C(Cl)C=CC2=N[N+]1=Cc1ccc(-c2cccs2)cc1 [Compound 4]
- Φf (photophysical properties; MeOH, 20 μM sample): 0.69
- ε (photophysical properties; MeOH, 20 μM sample): 26 800 M^−1cm^−1
- λmax (photophysical properties; MeOH, 20 μM sample): 491 nm
- λemi (photophysical properties; [6]): 563 nm

Compound: F[B-]1(F)N2C=C(Br)C=CC2=N[N+]1=Cc1ccc(-c2cccs2)cc1 [Compound 6, 6-Bromo-3,3-difluoro-2-(4-(thiophen-2-yl)benzylidene)-2,3-dihydro-[1,2,4,3]triazaborolo[4,5-a]pyridin-2-ium-3-uide]
- Φf (photophysical properties; MeOH, 20 μM sample): 0.95
- ε (photophysical properties; MeOH, 20 μM sample): 32 900 M^−1cm^−1
- λmax (photophysical properties; MeOH, 20 μM sample): 482 nm
- λemi (photophysical properties; [6]): 562 nm

Compound: F[B-]1(F)N2C=C(Br)C=CC2=N[N+]1=Cc1ccccc1 [Compound 10, 2-Benzylidene-6-bromo-3,3-difluoro-2,3-dihydro-[1,2,4,3]triazaborolo[4,5-a]pyridin-2-ium-3-uide]
- Φf (photophysical properties; MeOH, 20 μM sample): 0.31
- ε (photophysical properties; MeOH, 20 μM sample): 22 600 M^−1cm^−1
- λmax (photophysical properties; MeOH, 20 μM sample): 471 nm
- λemi (photophysical properties; [6]): 539 nm

Compound: F[B-]1(F)N2C=C(n3cc(-c4ccccc4)nn3)C=CC2=N[N+]1=Cc1ccc(-c2cccs2)cc1 [Compound 12, 3,3-Difluoro-6-(4-phenyl-1H-1,2,3-triazol-1-yl)-2-(4-(thiophen-2-yl)benzylidene)-2,3-dihydro-[1,2,4,3]triazaborolo[4,5-a]pyridin-2-ium-3-uide]
- Φf (photophysical properties; MeOH, 20 μM sample): 0.37
- ε (photophysical properties; MeOH, 20 μM sample): 33 800 M^−1cm^−1
- λmax (photophysical properties; MeOH, 20 μM sample): 491 nm
- λemi (photophysical properties; [6]): 572 nm

Compound: COc1ccc(C(SC[C@H](N)C(=O)O)(c2ccccc2)c2ccccc2)cc1 [Compound 19, reference compound]
- spindle morphology (HeLa cells [4]): dose-dependent formation of monopolar spindles

Now from value to compound, other results behind:

- Φf (photophysical properties; MeOH, 20 μM sample): 0.38
- ε (photophysical properties; MeOH, 20 μM sample): 36 700 M^−1cm^−1
- λmax (photophysical properties; MeOH, 20 μM sample): 481 nm
- λemi (photophysical properties; [6]): 572 nm
Compound: C#CC1=CN2C(=N[N+](=Cc3ccc(-c4cccs4)cc3)[B-]2(F)F)C=C1 [Compound 14, 6-Ethynyl-3,3-difluoro-2-(4-(thiophen-2-yl)benzylidene)-2,3-dihydro-[1,2,4,3]triazaborolo[4,5-a]pyridin-2-ium-3-uide]

- Φf (photophysical properties; [7]): 0.17
- ε (photophysical properties; [7]): 8 600 M^−1cm^−1
- λmax (photophysical properties; [7]): 404 nm
- λemi (photophysical properties; [8]): 491 nm
- Φf (photophysical properties; Acetone, 20 μM sample): 0.17
- ε (photophysical properties; Acetone, 20 μM sample): 8 600 M^−1cm^−1
- λmax (photophysical properties; Acetone, 20 μM sample): 403 nm
- λemi (photophysical properties; [9]): 504 nm
- Φf (photophysical properties; CH2Cl2, 20 μM sample): 0.22
- ε (photophysical properties; CH2Cl2, 20 μM sample): 9 300 M^−1cm^−1
- λmax (photophysical properties; CH2Cl2, 20 μM sample): 408 nm
- λemi (photophysical properties; [10]): 497 nm
- Φf (photophysical properties; MeOH, 20 μM sample): 0.21
- ε (photophysical properties; MeOH, 20 μM sample): 8 500 M^−1cm^−1
- λmax (photophysical properties; MeOH, 20 μM sample): 403 nm
- λemi (photophysical properties; [6]): 493 nm
- Φf (photophysical properties; Toluene, 20 μM sample): 0.07
- ε (photophysical properties; Toluene, 20 μM sample): 9 800 M^−1cm^−1
- λmax (photophysical properties; Toluene, 20 μM sample): 406 nm
- λemi (photophysical properties; [11]): 500 nm
- cell membrane permeability (HeLa cells [1]): membrane permeable
- chemical stability in aqueous buffer solution [3]: no decomposition in solution was evident
- solubility in solvents (solubility): soluble in a variety of solvents
Compound: CC(C)=[N+]1N=C2C=CC(Br)=CN2[B-]1(F)F [Compound 16, 6-Bromo-3,3-difluoro-2-(propan-2-ylidene)-2,3-dihydro-[1,2,4,3]triazaborolo[4,5-a]pyridin-2-ium-3-uide]
- toxicity / effects on cell viability (HeLa cells [2]): no toxicity

- Φf (photophysical properties; MeOH, 20 μM sample): 0.20
- ε (photophysical properties; MeOH, 20 μM sample): 8 300 M^−1cm^−1
- λmax (photophysical properties; MeOH, 20 μM sample): 400 nm
- λemi (photophysical properties; [6]): 496 nm
- solubility in solvents (solubility): soluble in a variety of solvents
Compound: CC(C)=[N+]1N=C2C=CC(I)=CN2[B-]1(F)F [Compound 18, 3,3-Difluoro-6-iodo-2-(propan-2-ylidene)-2,3-dihydro-[1,2,4,3]triazaborolo[4,5-a]pyridin-2-ium-3-uide]

- Φf (photophysical properties; [7]): 0.16
- ε (photophysical properties; [7]): 12 300 M^−1cm^−1
- λmax (photophysical properties; [7]): 404 nm
- λemi (photophysical properties; [8]): 492 nm
- Φf (photophysical properties; Acetone, 20 μM sample): 0.23
- ε (photophysical properties; Acetone, 20 μM sample): 10 800 M^−1cm^−1
- λmax (photophysical properties; Acetone, 20 μM sample): 407 nm
- λemi (photophysical properties; [9]): 504 nm
- Φf (photophysical properties; CH2Cl2, 20 μM sample): 0.20
- ε (photophysical properties; CH2Cl2, 20 μM sample): 11 200 M^−1cm^−1
- λmax (photophysical properties; CH2Cl2, 20 μM sample): 406 nm
- λemi (photophysical properties; [10]): 497 nm
- Φf (photophysical properties; MeOH, 20 μM sample): 0.21
- ε (photophysical properties; MeOH, 20 μM sample): 12 000 M^−1cm^−1
- λmax (photophysical properties; MeOH, 20 μM sample): 403 nm
- λemi (photophysical properties; [6]): 492 nm
- Φf (photophysical properties; Toluene, 20 μM sample): 0.51
- ε (photophysical properties; Toluene, 20 μM sample): 10 600 M^−1cm^−1
- λmax (photophysical properties; Toluene, 20 μM sample): 410 nm
- λemi (photophysical properties; [11]): 501 nm
- cell membrane permeability (HeLa cells [1]): membrane permeable
- solubility in solvents (solubility): soluble in a variety of solvents
Compound: CO[B-]1(OC)N2C=C(Br)C=CC2=N[N+]1=C(C)C [Compound 21, 6-Bromo-3,3-dimethoxy-2-(propan-2-ylidene)-2,3-dihydro-[1,2,4,3]triazaborolo[4,5-a]pyridin-2-ium-3-uide]
- toxicity / effects on cell viability (HeLa cells [2]): no toxicity

- Φf (photophysical properties; MeOH, 20 μM sample): 0.21
- ε (photophysical properties; MeOH, 20 μM sample): 9 400 M^−1cm^−1
- λmax (photophysical properties; MeOH, 20 μM sample): 400 nm
- λemi (photophysical properties; [6]): 476 nm
- solubility in solvents (solubility): soluble in a variety of solvents
Compound: CO[B-]1(OC)N2C=C(I)C=CC2=N[N+]1=C(C)C [Compound 22, 6-Iodo-3,3-dimethoxy-2-(propan-2-ylidene)-2,3-dihydro[1,2,4,3]triazaborolo[4,5-a]pyridin-2-ium-3-uide]

- IC50 [5]: 850 nM
- EC50 (HeLa cells [4]): 1130 nM
- ε (photophysical properties; [12]): 9 900
- λmax (photophysical properties; [12]): 400 nm
- Φf (photophysical properties; [13]): 0.31
- λemi (photophysical properties; [13]): 489 nm
Compound: COc1ccc(C(SCC(N)C(=O)NCCC#CC2=CN3C(=N[N+](=C(C)C)[B-]3(F)F)C=C2)(c2ccccc2)c2ccccc2)cc1 (stereo not drawn) [Compound 25, 6-(4-(2-Amino-3-((4-methoxyphenyl)diphenylmethylthio)propanamido)but-1-ynyl)-3,3-difluoro-2-(propan-2-ylidene)-2,3-dihydro-[1,2,4,3]triazaborolo[4,5-a]pyridin-2-ium-3-uide]
- spindle morphology (HeLa cells [4]): dose-dependent formation of monopolar spindles

- IC50 [5]: 600 nM
- EC50 (HeLa cells [4]): 1030 nM
- ε (photophysical properties; [12]): 12 900
- λmax (photophysical properties; [12]): 400 nm
- Φf (photophysical properties; [13]): 0.29
- λemi (photophysical properties; [13]): 486 nm
Compound: COc1ccc(C(SCC(N)C(=O)NCCC#CC2=CN3C(=N[N+](=C(C)C)[B-]3(OC)OC)C=C2)(c2ccccc2)c2ccccc2)cc1 (stereo not drawn) [Compound 26, 6-(4-(2-Amino-3-((4-methoxyphenyl)diphenylmethylthio)propanamido)-but-1-ynyl)-3,3-dimethoxy-2-(propan-2-ylidene)-2,3-dihydro-[1,2,4,3]triazaborolo[4,5-a]pyridin-2-ium-3-uide]
- spindle morphology (HeLa cells [4]): dose-dependent formation of monopolar spindles

- IC50 [5]: 750 nM
- EC50 (HeLa cells [4]): 580 nM
Compound: COc1ccc(C(SCC(N)C(=O)NCCOCCN)(c2ccccc2)c2ccccc2)cc1 (stereo not drawn) [Compound 27, 2-Amino-N-(2-(2-aminoethoxy)ethyl)-3-((4-methoxyphenyl)diphenylmethylthio)propanamide]
